Results as given in ChEMBL document CHEMBL1142963, “Novel sigma receptor ligands: synthesis and biological profile” (J Med Chem, 2007).

Legend:
[1] = target: Sodium-dependent dopamine transporter (Rattus norvegicus, UniProt P23977); test: Displacement of [3H]WIN-35428 from rat striatum DAT
In short: (§1)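 Rat brain tissue by target: striatum for D1, D2 and DAT; olfactory tubercle for D3; cortex for muscarinic, 5-HT3, 5-HT2A, α1, α2, H1, NMDA and SERT; guinea pig cortex for 5-HT4. Inhibitors at seven to nine concentrations. After incubation, samples were filtered on glass fibre filters, washed three times with ice-cold buffer and counted by liquid scintillation. Ki values were derived by curve fitting.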

[2] = target: D(3) dopamine receptor (Rattus norvegicus, UniProt P19020); test: Displacement of [3H]7OH-DPAT from rat olfactory tubercle dopamine D3 receptor; type: tissue-based; in short: as §1
D(3) dopamine receptor, sequence (P19020 whole entry): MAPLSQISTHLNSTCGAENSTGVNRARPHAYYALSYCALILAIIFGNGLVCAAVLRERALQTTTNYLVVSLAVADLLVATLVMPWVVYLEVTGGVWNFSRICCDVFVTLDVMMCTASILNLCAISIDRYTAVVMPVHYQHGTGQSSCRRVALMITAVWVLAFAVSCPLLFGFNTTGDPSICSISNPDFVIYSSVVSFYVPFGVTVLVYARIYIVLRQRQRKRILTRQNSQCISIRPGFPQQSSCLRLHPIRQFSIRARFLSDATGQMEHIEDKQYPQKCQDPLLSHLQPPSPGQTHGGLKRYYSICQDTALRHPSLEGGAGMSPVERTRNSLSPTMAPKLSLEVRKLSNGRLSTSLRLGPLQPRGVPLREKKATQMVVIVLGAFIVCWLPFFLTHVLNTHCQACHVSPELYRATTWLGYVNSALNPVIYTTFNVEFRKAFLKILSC

[3] = target: D(2) dopamine receptor (Rattus norvegicus, UniProt P61169); test: Displacement of [3H]spiperone from rat striatum dopamine D2 receptor; in short: as §1
D(2) dopamine receptor, sequence (P61169 whole entry): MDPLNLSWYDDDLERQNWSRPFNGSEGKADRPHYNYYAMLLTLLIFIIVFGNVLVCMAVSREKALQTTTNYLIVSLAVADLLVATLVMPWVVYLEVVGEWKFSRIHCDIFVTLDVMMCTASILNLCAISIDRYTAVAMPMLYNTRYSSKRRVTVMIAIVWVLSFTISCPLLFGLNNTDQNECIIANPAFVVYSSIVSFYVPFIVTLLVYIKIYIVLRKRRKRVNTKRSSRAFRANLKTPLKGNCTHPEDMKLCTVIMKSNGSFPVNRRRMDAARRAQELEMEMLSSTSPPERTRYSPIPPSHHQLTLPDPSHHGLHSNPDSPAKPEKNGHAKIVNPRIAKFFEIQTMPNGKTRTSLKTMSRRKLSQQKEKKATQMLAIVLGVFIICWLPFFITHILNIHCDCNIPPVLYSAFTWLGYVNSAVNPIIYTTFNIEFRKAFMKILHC

[4] = target: Sigma non-opioid intracellular receptor 1 (Cavia porcellus, UniProt Q60492); test: Displacement of [3H](+)-pentazocine from guinea pig brain sigma 1 receptor
Sigma non-opioid intracellular receptor 1, sequence (Q60492 whole entry): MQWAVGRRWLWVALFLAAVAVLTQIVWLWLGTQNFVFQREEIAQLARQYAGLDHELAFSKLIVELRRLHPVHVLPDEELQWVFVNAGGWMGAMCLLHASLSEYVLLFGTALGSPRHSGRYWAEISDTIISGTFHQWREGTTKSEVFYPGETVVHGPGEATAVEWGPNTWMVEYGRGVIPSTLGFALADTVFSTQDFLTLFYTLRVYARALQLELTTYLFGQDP

[5] = target: D(1A) dopamine receptor (Rattus norvegicus, UniProt P18901); test: Displacement of [3H]SCH-23390 from rat striatum dopamine D1 receptor; in short: as §1
D(1A) dopamine receptor, sequence (P18901 whole entry): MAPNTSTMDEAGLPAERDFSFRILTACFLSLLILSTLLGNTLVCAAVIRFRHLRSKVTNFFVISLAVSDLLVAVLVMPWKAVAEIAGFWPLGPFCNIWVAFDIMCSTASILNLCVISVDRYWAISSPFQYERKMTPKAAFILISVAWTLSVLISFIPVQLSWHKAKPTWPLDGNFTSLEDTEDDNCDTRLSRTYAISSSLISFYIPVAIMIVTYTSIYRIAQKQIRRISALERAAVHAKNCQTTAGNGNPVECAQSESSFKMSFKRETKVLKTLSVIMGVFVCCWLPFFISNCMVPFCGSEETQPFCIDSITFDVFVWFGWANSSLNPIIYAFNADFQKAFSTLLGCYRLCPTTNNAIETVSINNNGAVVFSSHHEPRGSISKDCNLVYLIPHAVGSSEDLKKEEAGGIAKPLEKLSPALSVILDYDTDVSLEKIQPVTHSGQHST

[6] = target: Sodium-dependent serotonin transporter (Rattus norvegicus, UniProt P31652); test: Displacement of [3H]citalopram from rat cortex SERT; in short: as §1
Sodium-dependent serotonin transporter, sequence (P31652 whole entry): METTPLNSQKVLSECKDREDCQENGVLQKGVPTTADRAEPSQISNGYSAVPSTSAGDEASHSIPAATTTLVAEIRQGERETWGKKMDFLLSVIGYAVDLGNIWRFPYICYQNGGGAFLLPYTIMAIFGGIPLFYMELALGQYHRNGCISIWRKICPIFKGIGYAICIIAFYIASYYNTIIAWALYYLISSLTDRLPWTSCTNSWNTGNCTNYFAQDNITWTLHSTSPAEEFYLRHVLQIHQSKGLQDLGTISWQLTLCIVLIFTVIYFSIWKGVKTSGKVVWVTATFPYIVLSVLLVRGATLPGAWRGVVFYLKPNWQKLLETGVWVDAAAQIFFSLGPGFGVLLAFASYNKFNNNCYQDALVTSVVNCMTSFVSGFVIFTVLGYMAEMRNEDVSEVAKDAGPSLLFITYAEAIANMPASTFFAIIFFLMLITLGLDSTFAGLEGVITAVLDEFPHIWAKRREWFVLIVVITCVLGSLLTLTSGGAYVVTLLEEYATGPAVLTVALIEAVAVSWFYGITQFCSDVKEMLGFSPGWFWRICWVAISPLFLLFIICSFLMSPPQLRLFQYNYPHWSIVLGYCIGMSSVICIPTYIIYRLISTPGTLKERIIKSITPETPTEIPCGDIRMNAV

[7] = target: 5-hydroxytryptamine receptor 4 (Cavia porcellus, UniProt O70528); test: Displacement of [3H][…] from guinea pig cortex 5HT4 receptor; in short: as §1
5-hydroxytryptamine receptor 4, sequence (O70528 whole entry): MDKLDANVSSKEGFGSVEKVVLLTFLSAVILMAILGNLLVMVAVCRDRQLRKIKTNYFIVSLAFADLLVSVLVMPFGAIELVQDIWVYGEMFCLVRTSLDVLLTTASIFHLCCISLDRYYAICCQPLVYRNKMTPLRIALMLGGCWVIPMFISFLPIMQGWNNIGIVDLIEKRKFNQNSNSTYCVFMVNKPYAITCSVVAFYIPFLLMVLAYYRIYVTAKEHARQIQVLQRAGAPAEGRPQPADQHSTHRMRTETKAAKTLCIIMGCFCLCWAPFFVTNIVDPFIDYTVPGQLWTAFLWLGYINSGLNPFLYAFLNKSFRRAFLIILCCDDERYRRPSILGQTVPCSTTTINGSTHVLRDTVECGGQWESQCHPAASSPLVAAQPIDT

[8] = target: T1, Adrenergic receptor alpha-1 (Rattus norvegicus, UniProt P15823+P23944+P43140); test: Displacement of [3H]prazosin from rat cortex adrenergic alpha-1 receptor; in short: as §1
T1 sequence (P15823 whole entry): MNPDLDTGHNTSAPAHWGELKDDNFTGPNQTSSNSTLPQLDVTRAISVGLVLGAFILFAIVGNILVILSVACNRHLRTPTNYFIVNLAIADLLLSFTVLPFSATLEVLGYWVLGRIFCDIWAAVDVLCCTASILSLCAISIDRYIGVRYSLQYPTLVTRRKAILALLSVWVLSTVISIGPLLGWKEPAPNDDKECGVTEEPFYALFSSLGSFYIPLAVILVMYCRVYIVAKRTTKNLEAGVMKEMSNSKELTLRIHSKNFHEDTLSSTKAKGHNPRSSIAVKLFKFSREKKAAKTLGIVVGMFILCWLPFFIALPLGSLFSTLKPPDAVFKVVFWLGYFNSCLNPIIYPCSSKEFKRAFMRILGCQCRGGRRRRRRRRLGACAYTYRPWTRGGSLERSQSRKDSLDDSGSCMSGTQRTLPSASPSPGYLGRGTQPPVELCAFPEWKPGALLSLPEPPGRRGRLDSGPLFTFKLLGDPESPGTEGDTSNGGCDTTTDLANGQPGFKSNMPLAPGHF
T1 sequence (P23944 whole entry): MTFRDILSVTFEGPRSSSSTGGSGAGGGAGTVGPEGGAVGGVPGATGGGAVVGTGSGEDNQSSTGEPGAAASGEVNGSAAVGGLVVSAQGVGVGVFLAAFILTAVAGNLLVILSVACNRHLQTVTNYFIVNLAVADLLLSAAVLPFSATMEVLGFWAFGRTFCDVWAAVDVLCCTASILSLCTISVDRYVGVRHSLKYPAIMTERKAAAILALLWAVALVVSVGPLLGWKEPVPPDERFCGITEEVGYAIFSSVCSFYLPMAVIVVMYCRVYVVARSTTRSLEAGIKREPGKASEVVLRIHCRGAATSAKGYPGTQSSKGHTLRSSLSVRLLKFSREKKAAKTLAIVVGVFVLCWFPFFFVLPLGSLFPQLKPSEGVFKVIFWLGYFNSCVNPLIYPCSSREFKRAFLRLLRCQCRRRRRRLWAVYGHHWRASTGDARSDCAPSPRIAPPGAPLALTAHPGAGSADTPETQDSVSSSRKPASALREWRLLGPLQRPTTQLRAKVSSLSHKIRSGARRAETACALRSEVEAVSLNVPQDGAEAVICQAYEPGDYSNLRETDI
T1 sequence (P43140 whole entry): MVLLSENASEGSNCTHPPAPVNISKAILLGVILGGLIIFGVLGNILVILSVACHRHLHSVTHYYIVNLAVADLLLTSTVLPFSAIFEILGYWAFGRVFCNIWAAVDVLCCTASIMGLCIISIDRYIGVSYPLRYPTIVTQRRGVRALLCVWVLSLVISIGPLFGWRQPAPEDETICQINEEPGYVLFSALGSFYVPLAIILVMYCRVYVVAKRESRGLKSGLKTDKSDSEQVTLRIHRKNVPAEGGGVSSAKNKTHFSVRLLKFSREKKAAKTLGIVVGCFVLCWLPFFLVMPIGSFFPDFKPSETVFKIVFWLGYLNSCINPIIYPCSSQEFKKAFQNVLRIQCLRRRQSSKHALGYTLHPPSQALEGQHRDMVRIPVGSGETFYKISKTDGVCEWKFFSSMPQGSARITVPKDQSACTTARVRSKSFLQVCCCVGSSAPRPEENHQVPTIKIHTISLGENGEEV

Sodium-dependent dopamine transporter, sequence (P23977 whole entry): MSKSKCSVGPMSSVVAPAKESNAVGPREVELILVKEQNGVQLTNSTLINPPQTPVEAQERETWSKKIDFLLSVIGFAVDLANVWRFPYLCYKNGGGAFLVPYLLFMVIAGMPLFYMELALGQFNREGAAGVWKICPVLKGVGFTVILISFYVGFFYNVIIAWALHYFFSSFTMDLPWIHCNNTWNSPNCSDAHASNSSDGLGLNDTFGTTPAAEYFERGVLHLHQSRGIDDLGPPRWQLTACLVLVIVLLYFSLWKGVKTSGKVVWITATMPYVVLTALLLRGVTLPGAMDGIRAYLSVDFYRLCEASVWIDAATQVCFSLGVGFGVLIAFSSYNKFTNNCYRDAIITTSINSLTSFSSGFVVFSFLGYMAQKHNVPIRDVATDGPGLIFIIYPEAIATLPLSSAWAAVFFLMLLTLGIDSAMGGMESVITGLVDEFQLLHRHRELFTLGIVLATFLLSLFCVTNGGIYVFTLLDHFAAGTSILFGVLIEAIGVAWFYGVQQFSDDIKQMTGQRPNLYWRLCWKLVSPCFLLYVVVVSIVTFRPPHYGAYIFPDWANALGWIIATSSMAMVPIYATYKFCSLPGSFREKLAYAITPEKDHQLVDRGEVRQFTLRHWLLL

COC(=O)C1(c2ccc(C)cc2)CC1CN1CCC(O)(c2ccccc2)CC1 (stereo not drawn)
Ki [1]: > 10 µM
Ki [2]: 4.9 µM
Ki [3]: 1.28 µM
Ki [4]: 0.0015 µM
Ki [5]: > 10 µM
Ki [6]: > 10 µM
Ki [7]: > 10 µM
Ki [8]: 0.605 µM
